Data as given in PubChem BioAssay.
The source made the active and inactive calls.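 The calls were made as follows, unless noted: active = viability at or below 30% in both replicate assays; inconclusive = viability at or below 30% in just one of the two assays; inactive = the rest.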

Tests used:
[1] = reducers of endogenous Her2 protein level, primary screen, SKBR3 breast tumor cells, AlphaScreen, ATP viability (AID 461;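 active = Her2 level under about 52% in both replicate screens, with viability over 70% of control, limit read from the data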;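 as to Her2 level: lower value means less Her2 protein in the cells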;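 as to viability: percent of carrier control wells set as 100% viability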); conditions: 18-24 h, measured here: SKBR3 viability, ATP luminescence, at 10 µM
[2] = molecular target: Receptor tyrosine-protein kinase erbB-2 (Homo sapiens) (UniProt P04626); test: as above; conditions: 18-24 h, at 10 µM, stronger effect = lower value
[3] = SK-BR-3 cell growth inhibitors, pilot screen, 24 h, human (AID 572;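 active = viability at or below 10% of carrier control in both of two separate runs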;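 also: compound exposure lasted between 18 and 24 h rather than exactly 24 h; 100% = carrier-treated control wells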); conditions: SK-BR-3 viability, CellTiter-Glo luminescence, at 10 µM, stronger effect = lower value
[4] = HUVEC growth inhibition – cell-based, human, primary screen (AID 575); conditions: HUVEC proliferation, CellTiter-Glo luminescence, 72 h; at 10 µM; stronger effect = lower value;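 also: 100% = median of untreated cell wells with 0.1% DMSO on each plate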
Method in brief: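 System: primary human umbilical vein endothelial cells; Quantity: 1250 endothelial cells in each well; Buffer or medium: supplemented EBM, 2% fetal bovine serum; Doses: one dose, 10 µM final, 0.1% DMSO; Incubation: 72 h compound incubation; Technique: ATP-based CellTiter-Glo luminescent read; Evaluation: percent of median DMSO-control luminescence; Controls: vehicle and MePR control wells.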

[5] = growth inhibitors of H69AR lung tumor, primary screen, human, duplicate replicates (AID 580;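 active = viability at or under a set limit in both replicates, limit being median viability minus 3 SD, cut at about 48% in these data, passing the limit was not always enough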;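 also: 100% = mean luminescence of untreated wells and 0% = no signal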); conditions: H69AR lung tumor cells viability, ATP luminescence, 72 h; at 10 µM; stronger effect = lower value
[6] = reversal of MRP1-mediated doxorubicin resistance, pilot screen, H69AR cells, doxorubicin co-treatment (AID 601;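 active = viability loss from added drug above about 55%, and viability with drug at most 40%, in both replicates, limit read from the data, passing the limit was not always enough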); conditions: CellTiter-Glo, 72 h, at 10 µM; for differential viability (reversal): stronger effect = higher value
[7] = 384-well plate pilot, post-Golgi transport modulator project, inhibition of yeast transport mutant growth (AID 636; in the data active = inhibition above about 31%); conditions: absorbance 615 nm, about 18 h, stronger effect = higher value
[8] = growth suppression of yeast trafficking mutant, preliminary HTS, modulators of trafficking downstream of Golgi apparatus project, 1536-format plate, OD 615 nm (AID 637; in the data active = inhibition above about 30%); conditions: yeast transport mutant growth, absorbance 615 nm, 18 h; stronger effect = higher value
[9] = H69AR cells + 2 uM doxorubicin, measured here: viability with 2 uM doxorubicin, stronger effect = lower value
[10] = H69AR cells, compound alone cytotoxicity

Receptor tyrosine-protein kinase erbB-2 (Homo sapiens), sequence (P04626 whole entry, looked up): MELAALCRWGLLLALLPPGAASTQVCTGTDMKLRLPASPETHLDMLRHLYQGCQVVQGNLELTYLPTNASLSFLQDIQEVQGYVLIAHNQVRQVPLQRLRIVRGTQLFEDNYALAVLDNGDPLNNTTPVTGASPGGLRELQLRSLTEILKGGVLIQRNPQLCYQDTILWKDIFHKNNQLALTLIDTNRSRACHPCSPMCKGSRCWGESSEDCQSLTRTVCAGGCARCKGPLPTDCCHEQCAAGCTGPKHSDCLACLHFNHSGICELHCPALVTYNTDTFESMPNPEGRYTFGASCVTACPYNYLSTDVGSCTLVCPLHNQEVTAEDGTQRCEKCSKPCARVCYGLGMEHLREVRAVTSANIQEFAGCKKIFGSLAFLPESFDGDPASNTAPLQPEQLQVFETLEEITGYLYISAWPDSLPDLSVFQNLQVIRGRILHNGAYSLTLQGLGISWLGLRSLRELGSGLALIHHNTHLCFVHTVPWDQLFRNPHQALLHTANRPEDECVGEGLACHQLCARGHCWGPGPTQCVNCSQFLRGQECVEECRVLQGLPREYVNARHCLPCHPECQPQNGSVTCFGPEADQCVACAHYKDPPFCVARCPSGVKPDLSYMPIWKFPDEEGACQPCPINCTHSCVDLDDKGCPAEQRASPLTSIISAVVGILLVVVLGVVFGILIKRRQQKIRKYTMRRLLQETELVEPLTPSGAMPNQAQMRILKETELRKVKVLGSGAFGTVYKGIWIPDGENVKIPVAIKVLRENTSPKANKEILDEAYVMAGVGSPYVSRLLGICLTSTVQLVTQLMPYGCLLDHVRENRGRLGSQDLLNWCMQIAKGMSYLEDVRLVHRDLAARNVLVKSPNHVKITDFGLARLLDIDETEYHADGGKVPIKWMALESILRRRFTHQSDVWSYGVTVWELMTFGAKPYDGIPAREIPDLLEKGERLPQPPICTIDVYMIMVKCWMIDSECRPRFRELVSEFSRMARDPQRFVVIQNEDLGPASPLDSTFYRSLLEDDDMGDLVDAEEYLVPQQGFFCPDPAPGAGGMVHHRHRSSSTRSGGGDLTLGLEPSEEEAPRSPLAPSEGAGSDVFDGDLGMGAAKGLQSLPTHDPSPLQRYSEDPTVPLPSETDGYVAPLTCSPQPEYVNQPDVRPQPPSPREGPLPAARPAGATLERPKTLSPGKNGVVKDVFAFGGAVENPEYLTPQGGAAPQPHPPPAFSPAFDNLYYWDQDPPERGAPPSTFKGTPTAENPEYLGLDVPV

SMILES | viability [1] [%] | Her2 level [2] | viability [3] | viability [4] | viability [5] | differential viability (reversal) ([6]; H69AR cells + 2 uM doxorubicin) | viability [6, 9] [%] | viability [6, 10] [%] | inhibition [7] | inhibition [8]
COc1ccc(OC)c(Nc2cc(-c3ccccc3)nc(N)n2)c1 | 72 | 69% (inactive) | 72% (inactive) | 34.2% (inactive) | 30.7% (active) | -36.4% (inactive) | 67.1 | 30.7 | -5.92% (inactive) | -5.09% (inactive)
Cc1ccc(-n2ncc(C(=O)N3CCc4ccccc4C3)c2NC(=O)c2ccco2)cc1C | 94 | 92% (inactive) | 94% (inactive) | 83.6% (inactive) | 86.1% (inactive) | -3.83% (inactive) | 89.9 | 86.1 | -0.13% (inactive) | -3.44% (inactive)
Cc1ccc(S(=O)(=O)NCC(=O)N(CC(=O)NC2CCCCC2)Cc2ccco2)cc1 | 135 | 100% (inactive) | 135% (inactive) | 91% (inactive) | 93.9% (inactive) | 2.62% (inactive) | 91.3 | 93.9 | -5.87% (inactive) | 4.76% (inactive)
CC(=O)c1cc(F)c(N2CCN(C(=O)Cc3ccccc3)CC2)cc1C | 96.5 | 97% (inactive) | 96.5% (inactive) | 107% (inactive) | 93.5% (inactive) | -7.49% (inactive) | 101 | 93.5 | 0% (inactive) | -4.35% (inactive)
Cc1cc(C)n(C(=O)CNC(=O)C2COc3ccccc3O2)n1 (stereo not given) | 122 | 97.5% (inactive) | 122% (inactive) | 87.2% (inactive) | 97.1% (inactive) | 3.57% (inactive) | 93.5 | 97.1 | -4.74% (inactive) | -1.59% (inactive)
CCOc1cc(-c2nc(-c3ccc(C)nc3OCC)no2)cc(OCC)c1OCC | 91.5 | 108% (inactive) | 91.5% (inactive) | 82.2% (inactive) | 94.8% (inactive) | -3.25% (inactive) | 98 | 94.8 | 2% (inactive) | 3.44% (inactive)
Cc1ccc(C)c(NC(=O)c2ccc3c(c2)N(Cc2ccc(F)cc2)C(=O)CS3=O)c1 (stereo not given) | 85.5 | 102% (inactive) | 85.5% (inactive) | 95.2% (inactive) | 97.1% (inactive) | 3.96% (inactive) | 93.1 | 97.1 | -1.6% (inactive) | -0.66% (inactive)
O=C(Nc1ccc2oc(-c3ccncc3)nc2c1)c1cccs1 | 96 | 112% (inactive) | 96% (inactive) | 88.9% (inactive) | 79.6% (inactive) | 0.7% (inactive) | 78.9 | 79.6 | -2.76% (inactive) | 2.3% (inactive)
Cc1cc(C)c(C)c(S(=O)(=O)Nc2ccc(O)cc2)c1C | 100 | 87.5% (inactive) | 100% (inactive) | 96.6% (inactive) | 96.8% (inactive) | 14.1% (inactive) | 82.7 | 96.8 | -4.4% (inactive) | -1.61% (inactive)
CCCS(=O)(=O)N1CCC(C(=O)N2CCCC2)CC1 | 112 | 93% (inactive) | 112% (inactive) | 115% (inactive) | 95% (inactive) | 3.92% (inactive) | 91.1 | 95 | -3.55% (inactive) | -0.82% (inactive)
C#CC(CO)N(CCN(Cc1ccccc1)C(C#C)CO)Cc1ccccc1 (stereo not given) | 107 | 85% (inactive) | 107% (inactive) | 79.4% (inactive) | 90.3% (inactive) | 9.04% (inactive) | 81.3 | 90.3 | -7.16% (inactive) | 1.5% (inactive)
COc1ccc(C(=O)N2CCCc3ccccc32)cc1 | 87.5 | 94% (inactive) | 87.5% (inactive) | 116% (inactive) | 104% (inactive) | 11.1% (inactive) | 93 | 104 | -4% (inactive) | 5.81% (inactive)
O=C(O)CCNc1ccc2c(c1)OCCO2 | 97.5 | 86.5% (inactive) | 97.5% (inactive) | 109% (inactive) | 86.9% (inactive) | 7.24% (inactive) | 79.6 | 86.9 | -5.14% (inactive) | -2.67% (inactive)
O=C1CSC(c2cn(-c3ccccc3)nc2-c2ccccc2)N1Cc1ccco1 (stereo not given) | 97 | 110% (inactive) | 97% (inactive) | 63.1% (inactive) | 88.3% (inactive) | 17.7% (inactive) | 70.6 | 88.3 | 0.92% (inactive) | 3.55% (inactive)
COc1ccc(C2C(C(=O)NCCN3CCOCC3)c3ccccc3C(=O)N2C2CCCCC2)cc1 (stereo not given) | 88.5 | 71% (inactive) | 88.5% (inactive) | 64.3% (inactive) | 81.3% (inactive) | 2.12% (inactive) | 79.2 | 81.3 | -3.33% (inactive) | 0% (inactive)
CC(C)CSc1nc2ccccc2n1CC(N)=O | 89.5 | 96% (inactive) | 89.5% (inactive) | 87.6% (inactive) | 93.4% (inactive) | 0.185% (inactive) | 93.2 | 93.4 | -0.38% (inactive) | 0.67% (inactive)

SMILES | viability [1] [%] | Her2 level [2] | viability [3] | viability [4] | viability [5] | differential viability (reversal) ([6]; H69AR cells + 2 uM doxorubicin) | viability [6, 9] [%] | viability [6, 10] [%] | inhibition [7] | inhibition [8]
CCCCOCCCNC(=O)c1cccs1 | 103 | 102% (inactive) | 103% (inactive) | 97.8% (inactive) | 104% (inactive) | 11.5% (inactive) | 92.5 | 104 | -2.21% (inactive) | -3.17% (inactive)
CC(C)N1C(=O)C2C(C(=O)NC3CCCCC3)C3C=CC2(O3)C1C(=O)NC1CCCC1 (stereo not given) | 94.5 | 87% (inactive) | 94.5% (inactive) | 107% (inactive) | 109% (inactive) | 15.9% (inactive) | 93.5 | 109 | -4.67% (inactive) | -1.11% (inactive)
COCCn1c(SCc2csc(-c3ccccc3)n2)nc2ccccc21 | 94 | 98.5% (inactive) | 94% (inactive) | 71.5% (inactive) | 88.5% (inactive) | -2.99% (inactive) | 91.5 | 88.5 | 1.3% (inactive) | -8.03% (inactive)
CN(C)S(=O)(=O)c1ccc2c(c1)C(CC(=O)O)OC2=O (stereo not given) | 94 | 96.5% (inactive) | 94% (inactive) | 111% (inactive) | 96.1% (inactive) | -0.855% (inactive) | 96.9 | 96.1 | -1.6% (inactive) | 17.1% (inactive)
N/C(=N/O)c1nc(N2CCCC2)nc(N(c2ccccc2)c2ccccc2)n1 | 108 | 93.5% (inactive) | 108% (inactive) | 75.9% (inactive) | 65.2% (inactive) | 5.79% (inactive) | 59.4 | 65.2 | -6.62% (inactive) | 3.17% (inactive)
COc1cccc(S(=O)(=O)Nc2cccnc2)c1 | 98 | 107% (inactive) | 98% (inactive) | 88.2% (inactive) | 103% (inactive) | 12.3% (inactive) | 90.3 | 103 | -0.4% (inactive) | -3.71% (inactive)
CN(CC(=O)Nc1nccs1)S(=O)(=O)c1ccc(F)cc1 | 82 | 114% (inactive) | 82% (inactive) | 92.1% (inactive) | 95.2% (inactive) | -7.69% (inactive) | 103 | 95.2 | 0.78% (inactive) | -4.75% (inactive)
CC(C)(C)OC(=O)N1CCC(C(=O)N2CCCCCC2)CC1 | 94 | 87.5% (inactive) | 94% (inactive) | 102% (inactive) | 107% (inactive) | 21.3% (inactive) | 86.2 | 107 | -1.71% (inactive) | -6.36% (inactive)
CCCCOc1cc(=O)[nH]c(=O)[nH]1 | 108 | 99% (inactive) | 108% (inactive) | 95.2% (inactive) | 102% (inactive) | 8.32% (inactive) | 93.4 | 102 | -2.11% (inactive) | -7.33% (inactive)
Cc1ccc(NC(=O)C2CCCN(S(=O)(=O)c3cnc[nH]3)C2)c(Br)c1 (stereo not given) | 88.5 | 92% (inactive) | 88.5% (inactive) | 88.1% (inactive) | 101% (inactive) | 8.17% (inactive) | 93.3 | 101 | -0.93% (inactive) | -1.97% (inactive)
CCc1ccc(CN(C)CCc2ccccn2)cc1 | 108 | 86% (inactive) | 108% (inactive) | 106% (inactive) | 102% (inactive) | 16.7% (inactive) | 85.8 | 102 | -5.62% (inactive) | -3.02% (inactive)
Cc1csc2nc3ccccc3c(=O)n12 | 100 | 91% (inactive) | 100% (inactive) | 103% (inactive) | 94.7% (inactive) | 1.49% (inactive) | 93.2 | 94.7 | -1.84% (inactive) | 1.31% (inactive)
Cc1cccc2cc(CN(CC3CCCO3)C(=O)c3cnccn3)c(=O)[nH]c12 (stereo not given) | 116 | 105% (inactive) | 116% (inactive) | 96.9% (inactive) | 85.1% (inactive) | -2.77% (inactive) | 87.9 | 85.1 | -1.43% (inactive) | -0.67% (inactive)
Nc1cc(-c2ccccc2)ccc1O | 100 | 70.5% (inactive) | 100% (inactive) | 86.3% (inactive) | 73% (inactive) | 12% (inactive) | 60.9 | 73 | -7.16% (inactive) | 8.33% (inactive)
COc1ccc(-c2cn3c(C)c(C(=O)Nc4cc(NC(C)=O)ccc4OC)sc3n2)cc1 | 92 | 79.5% (inactive) | 92% (inactive) | 71.5% (inactive) | 20.2% (active) | -42.9% (inactive) | 63.1 | 20.2 | -5.73% (inactive) | -2.13% (inactive)
COCCn1c(C)cc(C(=O)COC(=O)CCN2C(=O)c3ccccc3C2=O)c1C | 94.5 | 98.5% (inactive) | 94.5% (inactive) | 97.9% (inactive) | 96.6% (inactive) | 5.55% (inactive) | 91.1 | 96.6 | -5.33% (inactive) | 0.65% (inactive)
